Tested on: adult patients with advanced non-haematological malignancies
Assay: Safety and tolerability
Type: in vivo, human
Summary of the method: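 Patients on milled oral capsules, fasted, in 28-day cycles. AEs and SAEs recorded from first dose through 30 days after last dose. Graded by NCI CTCAE v4.03 and coded to MedDRA v19.0. Relatedness to study drug judged by investigator.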

CC(C)n1nc(-c2ccc3oc(N)nc3c2)c2c(N)ncnc21 [TAK-228, Sapanisertib]
AE resulting in TAK-228 discontinuation (QD 3 mg (n=11)): 0 n (%)
Drug-related AE (QD 3 mg (n=11)): 10 (91) n (%)
Drug-related AE: Abdominal pain (QD 3 mg (n=11)): 2 (18) n (%)
Drug-related AE: Decreased appetite (QD 3 mg (n=11)): 3 (27) n (%)
Drug-related AE: Diarrhoea (QD 3 mg (n=11)): 2 (18) n (%)
Drug-related AE: Fatigue (QD 3 mg (n=11)): 6 (55) n (%)
Drug-related AE: Hyperglycaemia (QD 3 mg (n=11)): 2 (18) n (%)
Drug-related AE: Nausea (QD 3 mg (n=11)): 4 (36) n (%)
Drug-related AE: Pruritus (QD 3 mg (n=11)): 4 (36) n (%)
Drug-related AE: Rash (QD 3 mg (n=11)): 1 (9) n (%)
Drug-related AE: Rash (maculopapular) (QD 3 mg (n=11)): 4 (36) n (%)
Drug-related AE: Stomatitis (QD 3 mg (n=11)): 1 (9) n (%)
Drug-related AE: Vomiting (QD 3 mg (n=11)): 1 (9) n (%)
Drug-related SAE (QD 3 mg (n=11)): 0 n (%)
Drug-related grade ≥3 AE (QD 3 mg (n=11)): 5 (46) n (%)
Grade ≥3 AE (QD 3 mg (n=11)): 6 (55) n (%)
Grade ≥3 AE: Abdominal pain (QD 3 mg (n=11)): 1 (9) n (%)
Grade ≥3 AE: Anaemia (QD 3 mg (n=11)): 0 n (%)
Grade ≥3 AE: Blood phosphorus decreased (QD 3 mg (n=11)): 1 (9) n (%)
Grade ≥3 AE: Diarrhoea (QD 3 mg (n=11)): 1 (9) n (%)
Grade ≥3 AE: Fatigue (QD 3 mg (n=11)): 0 n (%)
Grade ≥3 AE: Hyperglycaemia (QD 3 mg (n=11)): 1 (9) n (%)
Grade ≥3 AE: Hyponatraemia (QD 3 mg (n=11)): 1 (9) n (%)
Grade ≥3 AE: Rash macular (QD 3 mg (n=11)): 1 (9) n (%)
On-study deaths (QD 3 mg (n=11)): 0 n (%)
SAE (QD 3 mg (n=11)): 3 (27) n (%)
AE resulting in TAK-228 discontinuation (QD 4 mg (n=6)): 1 (17) n (%)
Drug-related AE (QD 4 mg (n=6)): 6 (100) n (%)
Drug-related AE: Abdominal pain (QD 4 mg (n=6)): 1 (17) n (%)
Drug-related AE: Decreased appetite (QD 4 mg (n=6)): 2 (33) n (%)
Drug-related AE: Diarrhoea (QD 4 mg (n=6)): 3 (50) n (%)
Drug-related AE: Fatigue (QD 4 mg (n=6)): 4 (67) n (%)
Drug-related AE: Hyperglycaemia (QD 4 mg (n=6)): 1 (17) n (%)
Drug-related AE: Nausea (QD 4 mg (n=6)): 1 (17) n (%)
Drug-related AE: Pruritus (QD 4 mg (n=6)): 3 (50) n (%)
Drug-related AE: Rash (QD 4 mg (n=6)): 2 (33) n (%)
Drug-related AE: Rash (maculopapular) (QD 4 mg (n=6)): 0 n (%)
Drug-related AE: Stomatitis (QD 4 mg (n=6)): 2 (33) n (%)
Drug-related AE: Vomiting (QD 4 mg (n=6)): 1 (17) n (%)
Drug-related SAE (QD 4 mg (n=6)): 0 n (%)
Drug-related grade ≥3 AE (QD 4 mg (n=6)): 5 (83) n (%)
Grade ≥3 AE (QD 4 mg (n=6)): 6 (100) n (%)
Grade ≥3 AE: Abdominal pain (QD 4 mg (n=6)): 0 n (%)
Grade ≥3 AE: Anaemia (QD 4 mg (n=6)): 0 n (%)
Grade ≥3 AE: Blood phosphorus decreased (QD 4 mg (n=6)): 0 n (%)
Grade ≥3 AE: Diarrhoea (QD 4 mg (n=6)): 0 n (%)
Grade ≥3 AE: Fatigue (QD 4 mg (n=6)): 2 (33) n (%)
Grade ≥3 AE: Hyperglycaemia (QD 4 mg (n=6)): 1 (17) n (%)
Grade ≥3 AE: Hyponatraemia (QD 4 mg (n=6)): 1 (17) n (%)
Grade ≥3 AE: Rash macular (QD 4 mg (n=6)): 1 (17) n (%)
On-study deaths (QD 4 mg (n=6)): 1 (17) n (%)
SAE (QD 4 mg (n=6)): 2 (33) n (%)
AE resulting in TAK-228 discontinuation (QD Total (n=17)): 1 (6) n (%)
Drug-related AE (QD Total (n=17)): 16 (94) n (%)
Drug-related AE: Abdominal pain (QD Total (n=17)): 3 (18) n (%)
Drug-related AE: Decreased appetite (QD Total (n=17)): 5 (29) n (%)
Drug-related AE: Diarrhoea (QD Total (n=17)): 5 (29) n (%)
Drug-related AE: Fatigue (QD Total (n=17)): 10 (59) n (%)
Drug-related AE: Hyperglycaemia (QD Total (n=17)): 3 (18) n (%)
Drug-related AE: Nausea (QD Total (n=17)): 5 (29) n (%)
Drug-related AE: Pruritus (QD Total (n=17)): 7 (41) n (%)
Drug-related AE: Rash (QD Total (n=17)): 3 (18) n (%)
Drug-related AE: Rash (maculopapular) (QD Total (n=17)): 4 (24) n (%)
Drug-related AE: Stomatitis (QD Total (n=17)): 3 (18) n (%)
Drug-related AE: Vomiting (QD Total (n=17)): 2 (12) n (%)
Drug-related SAE (QD Total (n=17)): 0 n (%)
Drug-related grade ≥3 AE (QD Total (n=17)): 10 (59) n (%)
Grade ≥3 AE (QD Total (n=17)): 12 (71) n (%)
Grade ≥3 AE: Abdominal pain (QD Total (n=17)): 1 (6) n (%)
Grade ≥3 AE: Anaemia (QD Total (n=17)): 0 n (%)
Grade ≥3 AE: Blood phosphorus decreased (QD Total (n=17)): 1 (6) n (%)
Grade ≥3 AE: Diarrhoea (QD Total (n=17)): 1 (6) n (%)
Grade ≥3 AE: Fatigue (QD Total (n=17)): 2 (12) n (%)
Grade ≥3 AE: Hyperglycaemia (QD Total (n=17)): 2 (12) n (%)
Grade ≥3 AE: Hyponatraemia (QD Total (n=17)): 2 (12) n (%)
Grade ≥3 AE: Rash macular (QD Total (n=17)): 2 (12) n (%)
On-study deaths (QD Total (n=17)): 1 (6) n (%)
SAE (QD Total (n=17)): 5 (29) n (%)
Asthaenic conditions, patients (QD arm): 59%
Drug-related AE of any grade: decreased appetite (QD arm): 29%
Drug-related AE of any grade: diarrhoea (QD arm): 29%
Drug-related AE of any grade: fatigue (QD arm): 59%
Drug-related AE of any grade: nausea (QD arm): 29%
Drug-related AE of any grade: pruritus (QD arm): 41%
Grade ≥3 AE: Fatigue (QD arm): 12%
Grade ≥3 AE: Hyperglycaemia (QD arm): 12%
Grade ≥3 AE: Hyponatraemia (QD arm): 12%
Grade ≥3 AE: macular rash (QD arm): 12%
SAEs, patients (QD arm): 29%
Incidence of grade ≥3 drug-related AEs (QD milled TAK-228): 59%
AE resulting in TAK-228 discontinuation (QW 20 mg (n=7)): 0 n (%)
Drug-related AE (QW 20 mg (n=7)): 5 (71) n (%)
Drug-related AE: Asthaenia (QW 20 mg (n=7)): 1 (14) n (%)
Drug-related AE: Decreased appetite (QW 20 mg (n=7)): 1 (14) n (%)
Drug-related AE: Dehydration (QW 20 mg (n=7)): 1 (14) n (%)
Drug-related AE: Diarrhoea (QW 20 mg (n=7)): 4 (57) n (%)

Reference: publication PMC5812400 (ESMO Open, 2018)
